# Data from ChEMBL document CHEMBL4152228, “Structural-based design, synthesis, and antitumor activity of novel alloxazine analogues with potential selective kinase inhibition” (Eur J Med Chem, 2018).
# Tests used:
# MCF7 [1] = assay: Induction of apoptosis in human MCF7 cells assessed as early apoptotic cells at 1 uM after 72 hrs by annexin V-FITC/propidium iodide staining-based flow cytometric method (reference value: 9%); type: functional
# MCF7 [2] = assay: Induction of apoptosis in human MCF7 cells assessed as increase of early apoptotic cells after 72 hrs by annexin V-FITC/propidium iodide staining-based flow cytometric method; type: functional, cell-based
# Procedure, shortened: (§1)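 MCF-7 cells treated 72 h at final 1, 5, 10 µM, then annexin V-FITC/PI stained in pH 7.4 HEPES binding buffer and analysed by flow cytometry. Early or late apoptotic cell fraction expressed as percent change versus vehicle control: (sample − control)/control × 100. Triplicates.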
# MCF7 [3] = assay: Induction of apoptosis in human MCF7 cells assessed as necrotic cells at 5 uM after 72 hrs by annexin V-FITC/propidium iodide staining-based flow cytometric method (reference value: 12.6%); type: functional
# MCF7 [4] = assay: Induction of apoptosis in human MCF7 cells assessed as necrotic cells at 1 uM after 72 hrs by annexin V-FITC/propidium iodide staining-based flow cytometric method (reference value: 12.6%); type: functional
# MCF7 [5] = assay: Induction of apoptosis in human MCF7 cells assessed as late apoptotic cells at 1 uM after 72 hrs by annexin V-FITC/propidium iodide staining-based flow cytometric method (reference value: 2.6%); type: functional
# MCF7 [6] = assay: Induction of apoptosis in human MCF7 cells assessed as viable cells at 1 uM after 72 hrs by annexin V-FITC/propidium iodide staining-based flow cytometric method (reference value: 76%); type: functional; conditions: MCF7, 72 h, read-out: Activity
# MCF7 [7] = assay: Induction of apoptosis in human MCF7 cells assessed as viable cells at 5 uM after 72 hrs by annexin V-FITC/propidium iodide staining-based flow cytometric method (reference value: 76%); type: functional; conditions: MCF7, 72 h, read-out: Activity
# MCF7 [8] = assay: Induction of apoptosis in human MCF7 cells assessed as necrotic cells at 10 uM after 72 hrs by annexin V-FITC/propidium iodide staining-based flow cytometric method (reference value: 12.6%); type: functional
# MCF7 [9] = assay: Induction of apoptosis in human MCF7 cells assessed as late apoptotic cells at 10 uM after 72 hrs by annexin V-FITC/propidium iodide staining-based flow cytometric method (reference value: 2.6%); type: functional
# K562 = assay: Antiproliferative activity against human K562 cells after 72 hrs by MTT assay; type: functional, cell-based; conditions: K562, 72 h
# MCF7 [10] = assay: Induction of apoptosis in human MCF7 cells assessed as early apoptotic cells at 5 uM after 72 hrs by annexin V-FITC/propidium iodide staining-based flow cytometric method (reference value: 9%); type: functional
# MCF7 [11] = assay: Induction of apoptosis in human MCF7 cells assessed as late apoptotic cells at 5 uM after 72 hrs by annexin V-FITC/propidium iodide staining-based flow cytometric method (reference value: 2.6%); type: functional
# A2780 = assay: Antiproliferative activity against human A2780 cells after 72 hrs by MTT assay; type: functional, cell-based; conditions: A2780, 72 h
# Procedure, shortened: (§2)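 MTT viability assay. Cells grown in RPMI-1640 with 10% heat-inactivated FBS, L-glutamine and 1% penicillin/streptomycin, used within 20 passages. Seeded at 5×10^3 cells/well, left overnight at 37 °C, then exposed to final concentrations of 0.005–50 µM (0.1% DMSO) for up to 72 h. MTT added for 3 h, formazan dissolved in DMSO, absorbance read at 550 nm. IC50 derived relative to untreated controls.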
# [12] = Antiproliferative activity against human WM793B cells after 72 hrs by MTT assay; type: functional, cell-based; procedure, shortened: as §2
# MCF7 [13] = assay: Antiproliferative activity against human MCF7 cells after 72 hrs by MTT assay; type: functional, cell-based; conditions: MCF7, 72 h; procedure, shortened: as §2
# HCT-116 = assay: Antiproliferative activity against human HCT116 cells after 72 hrs by MTT assay; type: functional, cell-based; conditions: HCT-116, 72 h; procedure, shortened: as §2
# MCF7 [14] = assay: Ratio of increase in late apoptotic cells to early apoptotic cells in human MCF7 cells at 10 uM after 72 hrs by annexin V-FITC/propidium iodide staining-based flow cytometric method; type: functional
# MCF7 [15] = assay: Induction of apoptosis in human MCF7 cells assessed as increase of early apoptotic cells at 1 to 10 uM after 72 hrs by annexin V-FITC/propidium iodide staining-based flow cytometric method relative to control; type: functional; procedure, shortened: as §1
# MCF7 [16] = assay: Induction of apoptosis in human MCF7 cells assessed as viable cells at 10 uM after 72 hrs by annexin V-FITC/propidium iodide staining-based flow cytometric method (reference value: 76%); type: functional; conditions: MCF7, 72 h, read-out: Activity
# MCF7 [17] = assay: Induction of apoptosis in human MCF7 cells assessed as early apoptotic cells at 10 uM after 72 hrs by annexin V-FITC/propidium iodide staining-based flow cytometric method (reference value: 9%); type: functional
# [18] = target: Focal adhesion kinase 1 (Homo sapiens) (UniProt Q05397); assay: Inhibition of FAK (unknown origin) at 10 uM by [33P]-ATP radiometric assay
# Procedure, shortened: (§3)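 Radiometric kinase profiling: purified recombinant kinase (~10–50 nM final) with substrate, assay buffer and compound at 10 µM (control 10% DMSO). Started with 33P-ATP (50 µM stock, 0.8 µCi), run 30 min at ambient temperature, then spotted onto P81 phosphocellulose and washed in 1% phosphoric acid. Scintillation counted, no-substrate blank subtracted, single measurement, result given as % change versus control.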
# [19] = target: Hepatocyte growth factor receptor (Homo sapiens) (UniProt P08581); assay: Inhibition of MET (unknown origin) at 10 uM by [33P]-ATP radiometric assay; procedure, shortened: as §3
# Chain of Hepatocyte growth factor receptor (Homo sapiens) (P08581 whole entry): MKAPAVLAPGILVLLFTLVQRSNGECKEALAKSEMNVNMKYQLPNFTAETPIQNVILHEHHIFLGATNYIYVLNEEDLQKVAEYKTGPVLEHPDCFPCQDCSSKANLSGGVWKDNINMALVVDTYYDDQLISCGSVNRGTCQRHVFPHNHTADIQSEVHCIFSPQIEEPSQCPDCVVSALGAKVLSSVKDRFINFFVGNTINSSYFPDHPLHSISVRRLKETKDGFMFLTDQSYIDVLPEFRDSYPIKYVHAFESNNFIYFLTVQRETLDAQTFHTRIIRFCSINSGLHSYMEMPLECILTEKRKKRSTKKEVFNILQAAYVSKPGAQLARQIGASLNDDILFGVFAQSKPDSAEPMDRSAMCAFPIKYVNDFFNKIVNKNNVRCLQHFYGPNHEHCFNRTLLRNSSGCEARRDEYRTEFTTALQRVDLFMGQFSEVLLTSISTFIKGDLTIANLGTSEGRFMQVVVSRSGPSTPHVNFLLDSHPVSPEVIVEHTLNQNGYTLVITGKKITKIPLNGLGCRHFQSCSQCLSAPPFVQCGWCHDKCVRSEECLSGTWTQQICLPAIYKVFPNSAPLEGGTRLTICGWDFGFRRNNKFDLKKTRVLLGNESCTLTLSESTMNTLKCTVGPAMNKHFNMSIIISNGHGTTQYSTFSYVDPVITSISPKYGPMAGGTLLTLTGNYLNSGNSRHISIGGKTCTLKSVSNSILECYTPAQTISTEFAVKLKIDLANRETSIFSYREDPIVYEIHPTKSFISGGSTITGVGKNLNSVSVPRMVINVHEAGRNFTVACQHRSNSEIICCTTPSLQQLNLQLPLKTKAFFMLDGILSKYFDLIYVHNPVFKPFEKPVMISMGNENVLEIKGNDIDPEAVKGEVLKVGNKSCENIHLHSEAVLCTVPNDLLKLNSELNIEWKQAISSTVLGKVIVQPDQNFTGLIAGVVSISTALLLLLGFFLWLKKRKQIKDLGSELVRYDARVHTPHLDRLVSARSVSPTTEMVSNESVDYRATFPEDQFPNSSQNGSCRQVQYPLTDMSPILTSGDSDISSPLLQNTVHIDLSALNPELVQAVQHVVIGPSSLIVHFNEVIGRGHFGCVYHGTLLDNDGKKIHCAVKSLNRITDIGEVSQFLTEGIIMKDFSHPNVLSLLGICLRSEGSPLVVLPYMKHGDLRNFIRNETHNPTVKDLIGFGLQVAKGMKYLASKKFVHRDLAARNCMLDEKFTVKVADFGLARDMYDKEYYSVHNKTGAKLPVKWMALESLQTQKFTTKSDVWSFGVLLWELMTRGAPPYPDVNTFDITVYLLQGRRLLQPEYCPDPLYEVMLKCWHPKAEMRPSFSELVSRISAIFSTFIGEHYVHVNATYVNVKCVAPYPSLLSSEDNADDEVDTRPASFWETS
# [20] = target: Mitogen-activated protein kinase 8 (Homo sapiens) (UniProt P45983); assay: Inhibition of JNK1 (unknown origin) at 10 uM by [33P]-ATP radiometric assay; procedure, shortened: as §3
# Chain of Mitogen-activated protein kinase 8 (Homo sapiens) (P45983 whole entry): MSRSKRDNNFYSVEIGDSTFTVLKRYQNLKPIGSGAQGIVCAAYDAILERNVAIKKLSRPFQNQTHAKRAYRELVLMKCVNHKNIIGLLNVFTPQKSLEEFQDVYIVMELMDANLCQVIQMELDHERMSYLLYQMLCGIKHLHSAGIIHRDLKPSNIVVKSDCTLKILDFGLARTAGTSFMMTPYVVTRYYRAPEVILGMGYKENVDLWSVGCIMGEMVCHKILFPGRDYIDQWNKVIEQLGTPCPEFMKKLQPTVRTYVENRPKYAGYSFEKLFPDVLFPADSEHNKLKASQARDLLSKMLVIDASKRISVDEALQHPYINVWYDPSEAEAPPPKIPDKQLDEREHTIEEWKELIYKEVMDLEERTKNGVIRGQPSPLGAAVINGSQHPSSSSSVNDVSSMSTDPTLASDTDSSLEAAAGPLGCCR
# [21] = target: Receptor tyrosine-protein kinase erbB-2 (Homo sapiens) (UniProt P04626); assay: Inhibition of HER2 (unknown origin) at 10 uM by [33P]-ATP radiometric assay; procedure, shortened: as §3
# [22] = target: Fibroblast growth factor receptor 1 (Homo sapiens) (UniProt P11362); assay: Inhibition of FGFR1 (unknown origin) at 10 uM by [33P]-ATP radiometric assay; procedure, shortened: as §3
# [23] = target: Vascular endothelial growth factor receptor 1 (Homo sapiens) (UniProt P17948); assay: Inhibition of FLT1 (unknown origin) at 10 uM by [33P]-ATP radiometric assay; procedure, shortened: as §3
# [24] = target: Cyclin-dependent kinase 16 (Homo sapiens) (UniProt Q00536); assay: Inhibition of CDK16 (unknown origin) at 10 uM by [33P]-ATP radiometric assay; procedure, shortened: as §3
# Chain of Cyclin-dependent kinase 16 (Homo sapiens) (Q00536 whole entry): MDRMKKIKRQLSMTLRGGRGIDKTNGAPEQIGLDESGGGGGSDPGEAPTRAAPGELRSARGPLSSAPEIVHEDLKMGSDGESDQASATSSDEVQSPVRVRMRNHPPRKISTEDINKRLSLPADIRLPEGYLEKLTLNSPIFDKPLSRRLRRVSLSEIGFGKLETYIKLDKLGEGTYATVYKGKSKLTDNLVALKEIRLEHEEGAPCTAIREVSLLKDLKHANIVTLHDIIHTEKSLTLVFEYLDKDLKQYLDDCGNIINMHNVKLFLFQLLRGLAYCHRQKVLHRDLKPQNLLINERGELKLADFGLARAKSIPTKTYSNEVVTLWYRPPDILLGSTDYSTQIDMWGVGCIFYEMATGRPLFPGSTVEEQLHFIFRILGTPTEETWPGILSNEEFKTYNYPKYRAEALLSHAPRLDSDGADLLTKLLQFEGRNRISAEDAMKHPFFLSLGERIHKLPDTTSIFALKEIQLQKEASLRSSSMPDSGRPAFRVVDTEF
# [25] = target: Activin receptor type-2A (Homo sapiens) (UniProt P27037); assay: Inhibition of ACVR2A (unknown origin) at 10 uM by [33P]-ATP radiometric assay; procedure, shortened: as §3
# [26] = target: Mast/stem cell growth factor receptor Kit (Homo sapiens) (UniProt P10721); assay: Inhibition of c-KIT (unknown origin) at 10 uM by [33P]-ATP radiometric assay
# Procedure, shortened: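 Radiometric kinase profiling: purified recombinant kinase (~10–50 nM final) with substrate, assay buffer and compound at 10 µM (control 10% DMSO). Started with 33P-ATP (50 µM stock, 0.8 µCi), run 30 min at ambient temperature, then spotted onto P81 phosphocellulose and washed in 1% phosphoric acid.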
# [27] = target: Mitogen-activated protein kinase 3 (Homo sapiens) (UniProt P27361); assay: Inhibition of ERK1 (unknown origin) at 10 uM by [33P]-ATP radiometric assay; procedure, shortened: as §3
# Chain of Mitogen-activated protein kinase 3 (Homo sapiens) (P27361 whole entry): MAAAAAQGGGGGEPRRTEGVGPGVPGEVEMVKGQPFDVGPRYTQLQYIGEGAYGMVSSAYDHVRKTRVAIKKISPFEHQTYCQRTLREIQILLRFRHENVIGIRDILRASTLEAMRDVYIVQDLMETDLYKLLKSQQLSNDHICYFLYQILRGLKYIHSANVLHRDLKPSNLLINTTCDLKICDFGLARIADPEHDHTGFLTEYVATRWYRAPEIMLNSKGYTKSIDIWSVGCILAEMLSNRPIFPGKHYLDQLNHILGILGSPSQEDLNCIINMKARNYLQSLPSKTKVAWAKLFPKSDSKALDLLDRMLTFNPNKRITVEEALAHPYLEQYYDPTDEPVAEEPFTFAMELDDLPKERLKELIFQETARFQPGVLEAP
# [28] = target: Calcium/calmodulin-dependent protein kinase type 1 (Homo sapiens) (UniProt Q14012); assay: Inhibition of CAMK1 (unknown origin) at 10 uM by [33P]-ATP radiometric assay; procedure, shortened: as §3
# Chain of Calcium/calmodulin-dependent protein kinase type 1 (Homo sapiens) (Q14012 whole entry, looked up): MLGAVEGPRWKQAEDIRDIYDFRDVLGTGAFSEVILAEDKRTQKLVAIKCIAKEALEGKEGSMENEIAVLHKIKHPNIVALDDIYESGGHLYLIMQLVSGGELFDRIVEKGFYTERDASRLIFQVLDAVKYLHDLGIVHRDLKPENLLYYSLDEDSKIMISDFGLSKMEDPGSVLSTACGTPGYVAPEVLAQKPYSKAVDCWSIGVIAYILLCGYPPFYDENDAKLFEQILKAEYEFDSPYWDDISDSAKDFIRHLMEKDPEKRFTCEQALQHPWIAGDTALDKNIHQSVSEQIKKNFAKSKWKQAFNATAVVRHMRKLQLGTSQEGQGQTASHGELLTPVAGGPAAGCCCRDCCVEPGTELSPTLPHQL
# [29] = target: Epidermal growth factor receptor (Homo sapiens) (UniProt P00533); assay: Inhibition of EGFR (unknown origin) at 10 uM by [33P]-ATP radiometric assay; procedure, shortened: as §3
# Chain of Epidermal growth factor receptor (Homo sapiens) (P00533 whole entry): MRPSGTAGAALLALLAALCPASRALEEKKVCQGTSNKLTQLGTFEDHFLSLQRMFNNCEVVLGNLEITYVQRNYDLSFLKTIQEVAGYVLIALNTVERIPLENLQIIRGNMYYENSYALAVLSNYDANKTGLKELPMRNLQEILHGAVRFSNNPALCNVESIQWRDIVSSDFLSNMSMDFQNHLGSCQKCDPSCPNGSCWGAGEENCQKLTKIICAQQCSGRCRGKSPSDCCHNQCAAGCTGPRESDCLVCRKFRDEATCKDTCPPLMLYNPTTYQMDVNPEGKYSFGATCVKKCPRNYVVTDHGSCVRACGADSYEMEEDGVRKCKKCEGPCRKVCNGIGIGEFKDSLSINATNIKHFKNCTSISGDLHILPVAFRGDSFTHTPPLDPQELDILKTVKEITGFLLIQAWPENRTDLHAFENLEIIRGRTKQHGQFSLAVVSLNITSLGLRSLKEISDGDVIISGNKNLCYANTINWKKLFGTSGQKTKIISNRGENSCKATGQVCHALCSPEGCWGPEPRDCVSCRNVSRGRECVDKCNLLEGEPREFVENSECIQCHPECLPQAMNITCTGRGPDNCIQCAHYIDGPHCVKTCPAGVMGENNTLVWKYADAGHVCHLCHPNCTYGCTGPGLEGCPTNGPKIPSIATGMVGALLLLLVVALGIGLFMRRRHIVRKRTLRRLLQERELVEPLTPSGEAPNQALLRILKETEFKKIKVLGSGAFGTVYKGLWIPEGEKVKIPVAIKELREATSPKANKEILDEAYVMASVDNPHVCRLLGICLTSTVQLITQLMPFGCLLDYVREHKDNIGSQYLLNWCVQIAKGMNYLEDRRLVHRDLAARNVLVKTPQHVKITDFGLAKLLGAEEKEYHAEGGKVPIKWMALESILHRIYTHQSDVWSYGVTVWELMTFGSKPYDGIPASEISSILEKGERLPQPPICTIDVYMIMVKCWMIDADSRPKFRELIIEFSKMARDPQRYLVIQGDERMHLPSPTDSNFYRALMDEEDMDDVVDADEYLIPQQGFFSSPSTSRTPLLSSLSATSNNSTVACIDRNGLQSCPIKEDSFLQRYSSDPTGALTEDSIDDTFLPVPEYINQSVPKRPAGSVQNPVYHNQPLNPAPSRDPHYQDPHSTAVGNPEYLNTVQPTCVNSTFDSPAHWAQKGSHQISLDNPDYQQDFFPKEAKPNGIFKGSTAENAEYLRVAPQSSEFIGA
# [30] = target: Protein kinase C beta type (Homo sapiens) (UniProt P05771); assay: Inhibition of PCK-beta2 (unknown origin) at 10 uM by [33P]-ATP radiometric assay; procedure, shortened: as §3
# [31] = target: Calcium/calmodulin-dependent protein kinase type II subunit alpha (Homo sapiens) (UniProt Q9UQM7); assay: Inhibition of CAMK2-alpha (unknown origin) at 10 uM by [33P]-ATP radiometric assay; procedure, shortened: as §3
# Chain of Calcium/calmodulin-dependent protein kinase type II subunit alpha (Homo sapiens) (Q9UQM7 whole entry, canonical isoform): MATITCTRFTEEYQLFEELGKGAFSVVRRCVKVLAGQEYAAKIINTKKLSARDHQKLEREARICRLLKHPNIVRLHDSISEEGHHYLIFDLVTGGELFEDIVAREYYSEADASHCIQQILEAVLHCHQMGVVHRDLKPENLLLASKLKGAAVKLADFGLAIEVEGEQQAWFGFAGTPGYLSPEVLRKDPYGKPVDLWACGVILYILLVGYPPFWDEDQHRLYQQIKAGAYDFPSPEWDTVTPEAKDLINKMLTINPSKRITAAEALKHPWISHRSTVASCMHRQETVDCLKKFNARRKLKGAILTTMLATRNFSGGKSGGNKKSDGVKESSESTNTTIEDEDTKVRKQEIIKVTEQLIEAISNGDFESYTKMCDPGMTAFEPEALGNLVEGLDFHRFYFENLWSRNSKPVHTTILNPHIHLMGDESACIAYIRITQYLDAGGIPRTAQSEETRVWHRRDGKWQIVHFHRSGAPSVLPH
# [32] = target: Casein kinase I isoform alpha (Homo sapiens) (UniProt P48729); assay: Inhibition of CK1alpha1 (unknown origin) at 10 uM by [33P]-ATP radiometric assay; procedure, shortened: as §3
# MCF7 [33] = assay: Induction of apoptosis in human MCF7 cells assessed as increase of late apoptotic cells at 10 uM after 72 hrs by annexin V-FITC/propidium iodide staining-based flow cytometric method relative to control; type: functional; procedure, shortened: as §1
# [34] = target: Cyclin-dependent kinase 1/Cyclin A1 (Homo sapiens) (UniProt P06493+P78396); assay: Inhibition of CDK1/cyclin A1 (unknown origin) at 10 uM by [33P]-ATP radiometric assay; type: protein-complex assay; procedure, shortened: as §3
# MCF7 [35] = assay: Induction of apoptosis in human MCF7 cells assessed as increase of early apoptotic cells at 1 uM after 72 hrs by annexin V-FITC/propidium iodide staining-based flow cytometric method relative to control; type: functional
IC50 (K562) [nM],IC50 (A2780) [nM],IC50 (MCF7 [13]) [nM],IC50 (HCT-116) [nM],inhibition [19] [%],SMILES,Activity (MCF7 [1]) [%],Activity (MCF7 [2]),Activity (MCF7 [3]) [%],Activity (MCF7 [4]) [%],Activity (MCF7 [5]) [%],viability at 1 µM (MCF7 [6]) [%],viability at 5 µM (MCF7 [7]) [%],Activity (MCF7 [8]) [%],Activity (MCF7 [9]) [%],Activity (MCF7 [10]) [%],Activity (MCF7 [11]) [%],IC50 [12] [nM],fold change (FC) (MCF7 [15]),viability at 10 µM (MCF7 [16]) [%],Activity (MCF7 [17]) [%],further results
> 50000,50,40,50,2,COc1ccc2nc3nc(NCc4ccc(CN5CCN(C)CC5)cc4)[nH]c(=O)c3nc2c1,8.1,–,18.6,9.7,3.7,78.4,72.3,16.3,5.4,5,4.1,–,–,72.2,6.2,inhibition [18]: -10%; inhibition [20]: -7%; inhibition [21]: -2%; inhibition [22]: 8%; inhibition [23]: 12%; inhibition [24]: 12%; inhibition [25]: -6%; inhibition [26]: -9%; inhibition [27]: 7%; inhibition [28]: 19%; inhibition [29]: 25%; inhibition [30]: -7%; inhibition [31]: 8%; inhibition [32]: -1%
> 50000,200,160,170,7,COc1ccc(CCN2CCC(Nc3nc4nc5ccc(C)cc5nc4c(=O)[nH]3)CC2)cc1,12.4,Dose-dependent effect,3.6,7.6,13.3,66.7,64.1,4.8,30,18,14.1,> 50000,2,44.6,20.7,inhibition [20]: 10%; inhibition [22]: 1%; inhibition [23]: -5%; inhibition [24]: 18%; inhibition [25]: -5%; inhibition [26]: -7%; inhibition [27]: 8%; inhibition [28]: 19%; fold change (FC) (MCF7 [33]): 12; inhibition [29]: -2%; inhibition [30]: 7%; inhibition [31]: 4%; inhibition [32]: 9%
9970,10100,11600,13000,0,O=c1[nH]c(NCc2ccc(CN3CCCCC3)cc2)nc2nc3ccccc3cc12,–,–,–,–,–,–,–,–,–,–,–,39000,–,–,–,inhibition [20]: -7%; inhibition [21]: 33%; inhibition [22]: -4%; inhibition [24]: -5%; inhibition [26]: 32%; inhibition [34]: 18%; inhibition [27]: -1%; inhibition [28]: 5%; inhibition [29]: -3%; inhibition [30]: 4%; inhibition [31]: 1%; inhibition [32]: -6%

# More lines, now with the values behind:
SMILES,IC50 (K562) [nM],IC50 (A2780) [nM],IC50 (MCF7 [13]) [nM],IC50 (HCT-116) [nM],inhibition [19] [%],Activity (MCF7 [1]) [%],Activity (MCF7 [2]),Activity (MCF7 [3]) [%],Activity (MCF7 [4]) [%],Activity (MCF7 [5]) [%],viability at 1 µM (MCF7 [6]) [%],viability at 5 µM (MCF7 [7]) [%],Activity (MCF7 [8]) [%],Activity (MCF7 [9]) [%],Activity (MCF7 [10]) [%],Activity (MCF7 [11]) [%],IC50 [12] [nM],fold change (FC) (MCF7 [15]),viability at 10 µM (MCF7 [16]) [%],Activity (MCF7 [17]) [%],further results
O=c1[nH]c(NCc2ccc(CN3CCOCC3)cc2)nc2nc3ccc(Cl)cc3nc12,> 50000,190,200,310,–,11.2,Dose-dependent effect,4,2.9,3.2,82.6,74.1,6.3,16.4,14,7.8,40200,2,58,19.3,Ratio (MCF7 [14]): 7
COc1ccc2nc3nc(NCc4ccc(CN(C)C)cc4)[nH]c(=O)c3nc2c1,> 50000,700,550,1300,–,11.7,Dose-dependent effect,7.7,16.2,4.8,67.3,67.4,5.9,12,17,7.9,> 50000,2,60,22.1,–
CC(Nc1nc2nc3ccccc3nc2c(=O)[nH]1)c1ccccc1 (stereo not given),> 50000,340,160,140,–,22.1,–,5.1,4,10.5,63.4,71.2,7.9,32,14.1,9.7,> 50000,–,45.8,14.4,fold change (FC) (MCF7 [35]): >2; fold change (FC) (MCF7 [33]): 13
